How the values were obtained:
[1] = folding enthalpy; higher = less favourable; fluorescence melt of hairpins on a sequencing array, two-state fit; details: sodium 0.088 M
How it was run: (§1)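 Library hairpins on a sequenced MiSeq flow cell carried annealed Cy3 and quencher oligos, and their Cy3 fluorescence was imaged in 50 mM Na-HEPES pH 8.0 with 25 mM NaCl, in 2.5 °C steps up to 60 °C. Signals were normalised to Cy3 before quenching and to control constructs. Melting temperature and folding enthalpy were obtained from bootstrapped two-state fits, combined by inverse-variance weighting across four replicates, and the fitted temperatures were then raised by 9.35 °C to match UV melts.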

[2] = melting temperature; fluorescence melt of hairpins on a sequencing array, two-state fit, raised by 9.35 °C to match UV melts; details: sodium 0.088 M
How it was run: as §1

Sequence | folding enthalpy [1] | Tm [2]
GATCCAGCCGTGGATC ((((((....)))))) | -41.2 kcal/mol | 52.8 °C
GATCCAGCTGTGGATC ((((((....)))))) | -38.8 kcal/mol | 50.3 °C
GATCCAGCTTGGATC ((((((...)))))) | -32.9 kcal/mol | 52 °C
GATCCAGGAAACTGGGTC ((.((((....)))).)) | -29.9 kcal/mol | 49.9 °C
GATCCAGGCATGGATC ((((((....)))))) | -45.8 kcal/mol | 57.8 °C
GATCCAGGTGTGGATC ((((((....)))))) | -44.8 kcal/mol | 52 °C
GATCCAGTCATGGATC ((((((....)))))) | -39.8 kcal/mol | 58.3 °C
GATCCAGTCTTGGATC ((((((....)))))) | -43.5 kcal/mol | 53.5 °C
GATCCAGTGATGGATC ((((((....)))))) | -35.2 kcal/mol | 56.6 °C
GATCCAGTGTGGATC ((((((...)))))) | -33 kcal/mol | 51.6 °C
GATCCATAGCTGGATC ((((((....)))))) | -33.4 kcal/mol | 49.2 °C
GATCCATAGTTGGATC ((((((....)))))) | -33.2 kcal/mol | 50.6 °C
GATCCATCAATGGATC ((((((....)))))) | -44 kcal/mol | 52.3 °C
GATCCATCCTGGATC ((((((...)))))) | -43 kcal/mol | 52.7 °C
GATCCATCTATGGATC ((((((....)))))) | -39.3 kcal/mol | 55.8 °C
GATCCATCTTTGGATC ((((((....)))))) | -37.5 kcal/mol | 52.6 °C
GATCCATGCCTGGATC ((((((....)))))) | -36.2 kcal/mol | 51.6 °C
GATCCATGGCTGGATC ((((((....)))))) | -35.8 kcal/mol | 50.5 °C
GATCCATGTGTGGATC ((((((....)))))) | -37.2 kcal/mol | 56.5 °C
GATCCATTATGGATC ((((((...)))))) | -35.9 kcal/mol | 52.7 °C
GATCCATTCATGGATC ((((((....)))))) | -43.5 kcal/mol | 59.5 °C
GATCCATTCCTGGATC ((((((....)))))) | -39.1 kcal/mol | 50.3 °C
GATCCATTCTGGATC ((((((...)))))) | -33.2 kcal/mol | 54.3 °C
GATCCATTGTGGATC ((((((...)))))) | -38.8 kcal/mol | 51.7 °C

Sequence | folding enthalpy [1] | Tm [2]
GATCCATTGTTGGATC ((((((....)))))) | -44.2 kcal/mol | 52.2 °C
GATCCATTTCTGGATC ((((((....)))))) | -34.3 kcal/mol | 51 °C
GATCCATTTTTGGATC ((((((....)))))) | -39.5 kcal/mol | 54 °C
GATCCCAAACGGGATC ((((((....)))))) | -35.3 kcal/mol | 59.7 °C
GATCCCAATGGGATC ((((((...)))))) | -32.5 kcal/mol | 60.6 °C
GATCCCACAAGGGATC ((((((....)))))) | -30.6 kcal/mol | 64.7 °C
GATCCCACGAGGGATC ((((((....)))))) | -34.5 kcal/mol | 63.5 °C
GATCCCACGTGGGATC ((((((....)))))) | -45.1 kcal/mol | 60.3 °C
GATCCCACTGGGGATC ((((((....)))))) | -30.7 kcal/mol | 62.4 °C
GATCCCAGTGGGATC ((((((...)))))) | -40.6 kcal/mol | 60.8 °C
GATCCCATGTGGGATC ((((((....)))))) | -38.2 kcal/mol | 61.2 °C
GATCCCCAGTGGGATC ((((((....)))))) | -43.5 kcal/mol | 59.1 °C
GATCCCCATGGGGATC ((((((....)))))) | -39.7 kcal/mol | 67.7 °C
GATCCCCCAAGGGATC ((((((....)))))) | -38.6 kcal/mol | 61.2 °C
GATCCCCCTAGGGATC ((((((....)))))) | -32.6 kcal/mol | 61.3 °C
GATCCCCCTGGGGATC ((((((....)))))) | -36.1 kcal/mol | 67.5 °C
GATCCCCGAAAGGGCATC (((.(((....))).))) | -14.3 kcal/mol | 34.3 °C
GATCCCCGACGGGATC ((((((....)))))) | -27.3 kcal/mol | 56.8 °C
GATCCCCGAGGGATC ((((((...)))))) | -31.8 kcal/mol | 62 °C
GATCCCCGGCGGGATC ((((((....)))))) | -37.8 kcal/mol | 55.7 °C
GATCCCCGGGGGATC ((((((...)))))) | -35.3 kcal/mol | 60.9 °C
GATCCCCGGTGGGATC ((((((....)))))) | -37.5 kcal/mol | 57.7 °C
GATCCCCGTCGGGATC ((((((....)))))) | -32.4 kcal/mol | 62.8 °C
GATCCCCTCTGGGATC ((((((....)))))) | -29 kcal/mol | 60.3 °C

Sequence | folding enthalpy [1] | Tm [2]
GATCCCCTGTGGGATC ((((((....)))))) | -33.3 kcal/mol | 63 °C
GATCCCCTTGGGATC ((((((...)))))) | -37.4 kcal/mol | 63.6 °C
GATCCCGAAAGGGACATC ((((((....)))..))) | -9.22 kcal/mol | 30.9 °C
GATCCCGAAAGGGCGATC ((((((....)))..))) | -12.2 kcal/mol | 31.9 °C
GATCCCGAAAGGGGTATC ((((((....)))..))) | -11.8 kcal/mol | 35.7 °C
GATCCCGAAAGGGTAATC ((((((....)))..))) | -10.8 kcal/mol | 31.2 °C
GATCCCGATTGGGATC ((((((....)))))) | -36 kcal/mol | 59.1 °C
GATCCCGCGGGGATC ((((((...)))))) | -31.2 kcal/mol | 61 °C
GATCCCGGAAACGGGGTC ((.((((....)))).)) | -25.8 kcal/mol | 57.6 °C
GATCCCGGGCGGGATC ((((((....)))))) | -40.1 kcal/mol | 61.1 °C
GATCCCGGGGGGATC ((((((...)))))) | -35.4 kcal/mol | 61.6 °C
GATCCCGTGGGGATC ((((((...)))))) | -32.4 kcal/mol | 64.5 °C
GATCCCTACTGGGATC ((((((....)))))) | -37.7 kcal/mol | 64.4 °C
GATCCCTAGCGGGATC ((((((....)))))) | -34.5 kcal/mol | 59.1 °C
GATCCCTAGTGGGATC ((((((....)))))) | -38.7 kcal/mol | 57 °C
GATCCCTCAGGGATC ((((((...)))))) | -37.2 kcal/mol | 65 °C
GATCCCTCCGGGATC ((((((...)))))) | -44.2 kcal/mol | 67.7 °C
GATCCCTCGGGGGATC ((((((....)))))) | -37.4 kcal/mol | 61.2 °C
GATCCCTCTGGGGATC ((((((....)))))) | -39.1 kcal/mol | 61.5 °C
GATCCCTGCGGGGATC ((((((....)))))) | -45.6 kcal/mol | 62 °C
GATCCCTGGCGGGATC ((((((....)))))) | -37.2 kcal/mol | 59.1 °C
GATCCCTGGGGGATC ((((((...)))))) | -40.5 kcal/mol | 62.2 °C
GATCCCTGGGGGGATC ((((((....)))))) | -37.2 kcal/mol | 63.9 °C
GATCCCTGTGGGGATC ((((((....)))))) | -41.6 kcal/mol | 65.3 °C

Sequence | folding enthalpy [1] | Tm [2]
GATCCCTTAGGGGATC ((((((....)))))) | -43.7 kcal/mol | 61.3 °C
GATCCCTTATGGGATC ((((((....)))))) | -36.5 kcal/mol | 65.4 °C
GATCCCTTCGGGGATC ((((((....)))))) | -39.8 kcal/mol | 65.2 °C
GATCCCTTGTGGGATC ((((((....)))))) | -31 kcal/mol | 62.4 °C
GATCCCTTTAGGGATC ((((((....)))))) | -39.3 kcal/mol | 68.9 °C
GATCCGAAAACGGATC ((((((....)))))) | -37 kcal/mol | 52.6 °C
GATCCGAAGCGGATC ((((((...)))))) | -37 kcal/mol | 55.4 °C
GATCCGAAGTCGGATC ((((((....)))))) | -39.9 kcal/mol | 56.2 °C
GATCCGACAACGGATC ((((((....)))))) | -35 kcal/mol | 57 °C
GATCCGACACCGGATC ((((((....)))))) | -37.4 kcal/mol | 55.4 °C
GATCCGACAGCGGATC ((((((....)))))) | -34.2 kcal/mol | 54 °C
GATCCGACGAAAGTCATC (((..(((....)))))) | -9.01 kcal/mol | 25.9 °C
GATCCGACGGCGGATC ((((((....)))))) | -48 kcal/mol | 57.8 °C
GATCCGAGACGGATC ((((((...)))))) | -39.9 kcal/mol | 55.8 °C
GATCCGAGCTCGGATC ((((((....)))))) | -37.3 kcal/mol | 63 °C
GATCCGAGGTCGGATC ((((((....)))))) | -38.8 kcal/mol | 58.3 °C
GATCCGAGTCGGATC ((((((...)))))) | -35 kcal/mol | 59.5 °C
GATCCGAGTTCGGATC ((((((....)))))) | -47.4 kcal/mol | 58.5 °C
GATCCGATACCGGATC ((((((....)))))) | -29.9 kcal/mol | 57 °C
GATCCGATAGCGGATC ((((((....)))))) | -38.9 kcal/mol | 54.3 °C
GATCCGATCCCGGATC ((((((....)))))) | -38.9 kcal/mol | 55.6 °C
GATCCGATCGCGGATC ((((((....)))))) | -37.9 kcal/mol | 56 °C
GATCCGATGCGGATC ((((((...)))))) | -31 kcal/mol | 57.7 °C
GATCCGATGTCGGATC ((((((....)))))) | -37.6 kcal/mol | 61.6 °C

— the array DNA melting data of Ke et al. (doi:10.1101/2024.01.08.574731)
